Reference: ChEMBL document CHEMBL1123266, “Antibacterial activity of phosphono dipeptides related to alafosfalin” (J Med Chem, 1986)
Converted amounts (≈) assume the structure as drawn.

Tests used:
[1] = tested on: Bacillus subtilis; assay: Concentration (IC50) to inhibit the growth of Bacillus subtilis; type: functional, organism-based
Outline: (§1)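 Broth dilution in a defined liquid peptide medium lacking antagonists of small peptide mimetics. Inocula were overnight cultures grown in this medium at 37 °C and diluted to about 4 × 10^6 cfu/mL. Compound was tested as a doubling dilution series, final 0.065–512 μg/mL, incubated overnight at 37 °C. Turbidity was read, and IC50 is the concentration reducing 24-h growth to 50% of control.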

[2] = tested on: Escherichia coli; assay: Minimum inhibitory concentration (MIC) to control the growth of Escherichia coli strain PCM 2057; type: functional
Outline: (§2)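 Doubling dilutions of compound were made in a defined liquid peptide medium free of peptide-mimetic antagonists, final 0.065–512 μg/mL. The inoculum was an overnight 37 °C culture diluted to about 4 × 10^6 cfu/mL, incubated overnight at 37 °C. Non-turbid samples were subcultured (0.1 mL) onto solid peptide-medium agar and incubated overnight at 37 °C to assign MIC.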

[3] = tested on: Escherichia coli; assay: Concentration (IC50) to inhibit the growth of Escherichia coli.; type: functional, organism-based; outline: as §1
[4] = tested on: Klebsiella aerogenes; assay: Concentration (IC50) to inhibit the growth of Klebsiella aerogenes.; type: functional, organism-based; outline: as §1
[5] = tested on: Klebsiella aerogenes; assay: Minimum inhibitory concentration (MIC) to control the growth of Klebsiella aerogenes strain PCM 2063; type: functional; outline: as §2
[6] = tested on: Staphylococcus aureus; assay: Concentration (IC50) to inhibit the growth of Staphylococcus aureus.; type: functional, organism-based; outline: as §1
[7] = tested on: Staphylococcus aureus; assay: Minimum inhibitory concentration (MIC) to control the growth of Staphylococcus aureus strain PCM 2054.; type: functional; outline: as §2
[8] = tested on: Serratia marcescens; assay: Concentration (IC50) to inhibit the growth of Serratia marcescens.; type: functional, organism-based; outline: as §1
[9] = tested on: Serratia marcescens; assay: Minimum inhibitory concentration (MIC) to control the growth of Serratia marcescens strain PCM 549.; type: functional; outline: as §2
[10] = tested on: Enterococcus faecalis; assay: Concentration (IC50) to inhibit the growth of Streptococcus faecalis.; type: functional, organism-based; outline: as §1
[11] = tested on: Enterococcus faecalis; assay: Minimum inhibitory concentration (MIC) to control the growth of Streptococcus faecalis strain PCM 896; type: functional; outline: as §2
[12] = tested on: Bacillus subtilis; assay: Minimum inhibitory concentration (MIC) to control the growth of Bacillus subtilis strain PCM 1949.; type: functional; outline: as §2

COc1ccc(CC(NC(=O)C(N)CC(C)C)P(=O)(O)O)cc1OC (stereo not given)
IC50 [1]: > 512 µg/mL
MIC [2]: > 512 µg/mL
IC50 [3]: > 512 µg/mL
IC50 [4]: > 512 µg/mL
MIC [5]: > 512 µg/mL
IC50 [6]: > 512 µg/mL
MIC [7]: > 512 µg/mL
IC50 [8]: > 512 µg/mL
MIC [9]: > 512 µg/mL
IC50 [10]: > 512 µg/mL
MIC [11]: > 512 µg/mL
MIC [12]: > 512 µg/mL

COc1ccc(CC(NC(=O)C(C)N)P(=O)(O)O)cc1OC (stereo not given)
IC50 [1]: > 512 µg/mL
MIC [2]: > 512 µg/mL
IC50 [3]: > 512 µg/mL
IC50 [4]: > 512 µg/mL
MIC [5]: > 512 µg/mL
IC50 [6]: > 512 µg/mL
MIC [7]: > 512 µg/mL
IC50 [8]: > 512 µg/mL
MIC [9]: > 512 µg/mL
IC50 [10]: > 512 µg/mL
MIC [11]: > 512 µg/mL
MIC [12]: > 512 µg/mL

CC(C)CC(N)C(=O)NC(Cc1ccccc1)P(=O)(O)O (stereo not given)
IC50 [1]: 0.065 µg/mL (≈ 0.207 µM)
MIC [2]: > 512 µg/mL
IC50 [3]: > 512 µg/mL
IC50 [4]: > 512 µg/mL
MIC [5]: > 512 µg/mL
IC50 [6]: 0.6 µg/mL (≈ 1.91 µM)
MIC [7]: > 512 µg/mL
IC50 [8]: > 512 µg/mL
MIC [9]: > 512 µg/mL
IC50 [10]: > 512 µg/mL
MIC [11]: > 512 µg/mL
MIC [12]: > 512 µg/mL

CC(N)C(=O)NC(C1CCCCC1)P(=O)(O)O (stereo not given)
IC50 [1]: > 512 µg/mL
MIC [2]: > 512 µg/mL
IC50 [3]: > 512 µg/mL
IC50 [4]: > 512 µg/mL
MIC [5]: > 512 µg/mL
IC50 [6]: 256 µg/mL (≈ 969 µM)
MIC [7]: > 512 µg/mL
IC50 [8]: > 512 µg/mL
MIC [9]: > 512 µg/mL
IC50 [10]: > 512 µg/mL
MIC [11]: > 512 µg/mL
MIC [12]: > 512 µg/mL

CC(C)CC(N)C(=O)NC1(P(=O)(O)O)CCCCC1 (stereo not given)
IC50 [1]: 5.6 µg/mL (≈ 19.2 µM)
MIC [2]: > 512 µg/mL
IC50 [3]: > 512 µg/mL
IC50 [4]: > 512 µg/mL
MIC [5]: > 512 µg/mL
IC50 [6]: 0.065 µg/mL (≈ 0.222 µM)
MIC [7]: > 512 µg/mL
IC50 [8]: > 512 µg/mL
MIC [9]: > 512 µg/mL
IC50 [10]: > 512 µg/mL
MIC [11]: > 512 µg/mL
MIC [12]: > 512 µg/mL

CC(N)C(=O)NC(C1CCCC1)P(=O)(O)O (stereo not given)
IC50 [1]: > 512 µg/mL
MIC [2]: > 512 µg/mL
IC50 [3]: > 512 µg/mL
IC50 [4]: > 512 µg/mL
MIC [5]: > 512 µg/mL
IC50 [6]: 512 µg/mL (≈ 2050 µM)
MIC [7]: > 512 µg/mL
IC50 [8]: > 512 µg/mL
MIC [9]: > 512 µg/mL
IC50 [10]: 16 µg/mL (≈ 63.9 µM)
MIC [11]: > 512 µg/mL
MIC [12]: > 512 µg/mL

CC(C)CC(N)C(=O)NC(C)(C)P(=O)(O)O (stereo not given)
IC50 [1]: 45 µg/mL (≈ 178 µM)
MIC [2]: 64 µg/mL (≈ 254 µM)
IC50 [3]: 35 µg/mL (≈ 139 µM)
IC50 [4]: 4.4 µg/mL (≈ 17.4 µM)
MIC [5]: 256 µg/mL (≈ 1010 µM)
IC50 [6]: 48 µg/mL (≈ 190 µM)
MIC [7]: 256 µg/mL (≈ 1010 µM)
IC50 [8]: 384 µg/mL (≈ 1520 µM)
MIC [9]: > 512 µg/mL
IC50 [10]: 4.4 µg/mL (≈ 17.4 µM)
MIC [11]: 8 µg/mL (≈ 31.7 µM)
MIC [12]: 256 µg/mL (≈ 1010 µM)

CC(N)C(=O)NC(C)(C)P(=O)(O)O (stereo not given)
IC50 [1]: 16 µg/mL (≈ 76.1 µM)
MIC [2]: 64 µg/mL (≈ 305 µM)
IC50 [3]: 5.6 µg/mL (≈ 26.6 µM)
IC50 [4]: 512 µg/mL (≈ 2440 µM)
MIC [5]: 256 µg/mL (≈ 1220 µM)
IC50 [6]: 282 µg/mL (≈ 1340 µM)
MIC [7]: 256 µg/mL (≈ 1220 µM)
IC50 [8]: 48 µg/mL (≈ 228 µM)
MIC [9]: > 512 µg/mL
IC50 [10]: 19 µg/mL (≈ 90.4 µM)
MIC [11]: 8 µg/mL (≈ 38.1 µM)

CC(N)C(=O)NC(C(C)(C)C)P(=O)(O)O (stereo not given)
IC50 [1]: > 512 µg/mL
MIC [2]: > 512 µg/mL
IC50 [3]: > 512 µg/mL
IC50 [4]: > 512 µg/mL
MIC [5]: > 512 µg/mL
IC50 [6]: > 512 µg/mL
MIC [7]: > 512 µg/mL
IC50 [8]: > 512 µg/mL
MIC [9]: > 512 µg/mL
IC50 [10]: > 512 µg/mL
MIC [11]: > 512 µg/mL
MIC [12]: > 512 µg/mL

CC(C)CC(N)C(=O)NC(CC(C)C)P(=O)(O)O (stereo not given)
IC50 [1]: 32 µg/mL (≈ 114 µM)
MIC [2]: > 512 µg/mL
IC50 [3]: 307 µg/mL (≈ 1100 µM)
IC50 [4]: > 512 µg/mL
MIC [5]: > 512 µg/mL
IC50 [6]: 104 µg/mL (≈ 371 µM)
MIC [7]: 512 µg/mL (≈ 1830 µM)
IC50 [8]: 64 µg/mL (≈ 228 µM)
MIC [9]: > 512 µg/mL
IC50 [10]: > 512 µg/mL
MIC [11]: > 512 µg/mL
MIC [12]: > 512 µg/mL

CC(C)CC(NC(=O)C(C)N)P(=O)(O)O (stereo not given)
IC50 [1]: 153 µg/mL (≈ 642 µM)
MIC [2]: > 512 µg/mL
IC50 [3]: > 512 µg/mL
IC50 [4]: > 512 µg/mL
MIC [5]: > 512 µg/mL
IC50 [6]: 48 µg/mL (≈ 201 µM)
MIC [7]: 256 µg/mL (≈ 1070 µM)
IC50 [8]: > 512 µg/mL
MIC [9]: > 512 µg/mL
IC50 [10]: 90 µg/mL (≈ 378 µM)
MIC [11]: > 512 µg/mL
MIC [12]: > 512 µg/mL

CC(C)CC(N)C(=O)NC(C1CCCC1)P(=O)(O)O (stereo not given)
IC50 [1]: 435 µg/mL (≈ 1490 µM)
MIC [2]: > 512 µg/mL
IC50 [3]: > 512 µg/mL
IC50 [4]: > 512 µg/mL
MIC [5]: > 512 µg/mL
IC50 [6]: 6 µg/mL (≈ 20.5 µM)
MIC [7]: > 512 µg/mL
IC50 [8]: 64 µg/mL (≈ 219 µM)
MIC [9]: 128 µg/mL (≈ 438 µM)
IC50 [10]: > 512 µg/mL
MIC [11]: > 512 µg/mL
MIC [12]: > 512 µg/mL

CC(N)C(=O)NC1(P(=O)(O)O)CCCCC1 (stereo not given)
IC50 [1]: > 512 µg/mL
MIC [2]: > 512 µg/mL
IC50 [3]: > 512 µg/mL
IC50 [4]: > 512 µg/mL
MIC [5]: > 512 µg/mL
IC50 [6]: > 512 µg/mL
MIC [7]: > 512 µg/mL
IC50 [8]: > 512 µg/mL
MIC [9]: > 512 µg/mL
IC50 [10]: > 512 µg/mL
MIC [11]: > 512 µg/mL
MIC [12]: > 512 µg/mL
